This note sets out measurements from ChEMBL document CHEMBL5247671, “Design and Synthesis of Pyrazole-Based Macrocyclic Kinase Inhibitors Targeting BMPR2” (ACS Med Chem Lett, 2023).

Assay [1] deals with Serine/threonine-protein kinase 24 (Homo sapiens) (UniProt Q9Y6E0). Nature of the assay: Inhibition of recombinant MST3 (unknown origin) at 10 uM by DSF assay relative to staurosporine. In a few lines:
(§1)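 Differential scanning fluorimetry on an in-house panel of 90 recombinant kinases. Stabilization is read as the shift in melting temperature (ΔTm) relative to ligand-free protein. Staurosporine served as the positive control, and binding was also compared against its ΔTm.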
A general note: In DSF a fluorescence change marks the thermal transition of the protein.

Assay [2] addresses T1, Serine/threonine-protein kinase 4 (Homo sapiens) (UniProt Q13043).
T1 sequence (whole entry): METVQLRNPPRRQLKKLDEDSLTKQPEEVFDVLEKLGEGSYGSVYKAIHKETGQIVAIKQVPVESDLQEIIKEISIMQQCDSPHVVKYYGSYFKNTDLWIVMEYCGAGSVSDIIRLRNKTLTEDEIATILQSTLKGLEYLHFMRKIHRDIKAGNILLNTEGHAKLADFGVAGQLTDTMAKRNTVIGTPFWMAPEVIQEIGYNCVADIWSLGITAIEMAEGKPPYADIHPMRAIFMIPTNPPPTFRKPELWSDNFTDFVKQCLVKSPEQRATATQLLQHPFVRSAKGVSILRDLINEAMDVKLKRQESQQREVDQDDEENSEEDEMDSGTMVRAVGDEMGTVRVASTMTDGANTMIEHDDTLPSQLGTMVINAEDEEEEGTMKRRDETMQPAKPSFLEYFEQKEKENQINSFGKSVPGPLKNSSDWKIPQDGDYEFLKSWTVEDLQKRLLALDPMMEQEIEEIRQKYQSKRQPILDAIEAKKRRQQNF
Nature of the assay: Binding affinity to recombinant STK4 (unknown origin) assessed as change in melting temperature at 10 uM by DSF assay. In a few lines:
as §1

The target of assay [3] is Glycogen synthase kinase-3 beta (Homo sapiens, UniProt P49841). The experiment in a line: Inhibition of N-terminal NanoLuc-fused full length intact GSK3B (unknown origin) transfected in HEK293T cells incubated for 2 hrs in presence of tracer K8 by NanoBRET assay. Type of assay: cell-based. In a few lines:
(§2)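 Cellular target engagement by NanoBRET in intact cells expressing NanoLuc-fused GSK3A or GSK3B, with EC50 values derived from tracer displacement.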
(BRET reads energy transfer from a luciferase to a nearby fluorophore.)

In assay [4] the target is T2, MAP/microtubule affinity-regulating kinase 4 (Homo sapiens) (UniProt Q96L34).
T2 sequence (whole entry): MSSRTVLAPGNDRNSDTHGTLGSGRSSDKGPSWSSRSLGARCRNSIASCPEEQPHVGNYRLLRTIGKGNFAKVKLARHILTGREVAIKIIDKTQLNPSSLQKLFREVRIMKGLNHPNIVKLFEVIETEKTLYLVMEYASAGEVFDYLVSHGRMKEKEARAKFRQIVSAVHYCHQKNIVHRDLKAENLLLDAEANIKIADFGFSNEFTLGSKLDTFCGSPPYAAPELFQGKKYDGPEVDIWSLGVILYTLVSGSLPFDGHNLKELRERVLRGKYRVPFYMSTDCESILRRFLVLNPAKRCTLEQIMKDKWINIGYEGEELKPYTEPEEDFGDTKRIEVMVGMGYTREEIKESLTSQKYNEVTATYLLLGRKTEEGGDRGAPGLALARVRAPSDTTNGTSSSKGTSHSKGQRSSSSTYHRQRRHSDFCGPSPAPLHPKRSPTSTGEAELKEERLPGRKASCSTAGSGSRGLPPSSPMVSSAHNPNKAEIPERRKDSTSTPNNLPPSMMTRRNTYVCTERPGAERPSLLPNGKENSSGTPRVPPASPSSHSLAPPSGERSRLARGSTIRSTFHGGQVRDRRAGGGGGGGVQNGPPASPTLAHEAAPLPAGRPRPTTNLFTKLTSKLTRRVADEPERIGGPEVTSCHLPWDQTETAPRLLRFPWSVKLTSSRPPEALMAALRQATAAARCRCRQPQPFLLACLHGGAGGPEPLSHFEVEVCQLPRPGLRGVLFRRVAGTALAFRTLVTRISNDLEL
The experiment in a line: Binding affinity to recombinant MARK4 (unknown origin) assessed as change in melting temperature at 10 uM by DSF assay. The gist of the method:
as §1

In assay [5] the target is Serine/threonine-protein kinase RIO2 (Homo sapiens) (UniProt Q9BVS4). Nature of the assay: Inhibition of RIOK2 (unknown origin) assessed as residual activity at 1 uM by Kinomescan assay relative to staurosporine.
Assay [6] has as its target T3, Bone morphogenetic protein receptor type-2 (Homo sapiens) (UniProt Q13873).
T3 sequence (whole entry): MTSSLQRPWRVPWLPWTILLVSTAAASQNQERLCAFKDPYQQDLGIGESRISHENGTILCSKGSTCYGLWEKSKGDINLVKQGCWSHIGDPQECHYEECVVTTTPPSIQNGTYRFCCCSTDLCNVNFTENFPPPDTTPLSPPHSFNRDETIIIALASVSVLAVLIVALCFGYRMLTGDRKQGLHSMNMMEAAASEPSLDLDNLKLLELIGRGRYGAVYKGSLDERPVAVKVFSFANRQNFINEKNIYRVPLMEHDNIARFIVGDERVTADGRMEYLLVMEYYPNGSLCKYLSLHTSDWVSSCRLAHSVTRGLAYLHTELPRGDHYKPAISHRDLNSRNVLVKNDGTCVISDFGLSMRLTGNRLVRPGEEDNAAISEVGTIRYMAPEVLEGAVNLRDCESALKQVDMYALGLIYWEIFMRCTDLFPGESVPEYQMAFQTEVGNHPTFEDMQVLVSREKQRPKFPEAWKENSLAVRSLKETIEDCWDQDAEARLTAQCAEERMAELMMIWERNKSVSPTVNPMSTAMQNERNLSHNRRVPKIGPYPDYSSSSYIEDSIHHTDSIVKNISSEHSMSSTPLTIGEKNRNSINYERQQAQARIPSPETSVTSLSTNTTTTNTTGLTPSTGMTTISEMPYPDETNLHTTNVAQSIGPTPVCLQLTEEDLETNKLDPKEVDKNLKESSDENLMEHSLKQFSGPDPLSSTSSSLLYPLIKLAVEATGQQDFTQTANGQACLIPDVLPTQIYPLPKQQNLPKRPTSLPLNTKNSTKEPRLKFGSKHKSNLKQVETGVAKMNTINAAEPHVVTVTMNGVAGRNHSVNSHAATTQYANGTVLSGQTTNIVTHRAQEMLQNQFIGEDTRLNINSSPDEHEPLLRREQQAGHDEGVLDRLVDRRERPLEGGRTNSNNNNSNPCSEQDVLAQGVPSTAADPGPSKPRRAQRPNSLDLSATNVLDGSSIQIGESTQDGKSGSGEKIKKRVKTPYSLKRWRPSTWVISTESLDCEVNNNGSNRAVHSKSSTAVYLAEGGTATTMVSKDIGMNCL
Nature of the assay: Inhibition of recombinant BMPR2 (unknown origin) at 10 uM by DSF assay relative to […].

In assay [7] the target is Glycogen synthase kinase-3 alpha (Homo sapiens, UniProt P49840). The experiment in a line: Inhibition of N-terminal NanoLuc-fused full length GSK3A (unknown origin) transfected in HEK293T cells incubated for 2 hrs in presence of tracer K8 by NanoBRET assay. Format: cell-based. The gist of the method:
as §2

Assay [8] concerns the target T3, Bone morphogenetic protein receptor type-2 (Homo sapiens). The experiment in a line: Binding affinity to BMPR2 (unknown origin) assessed as change in enthalpy by ITC assay. The gist of the method: (§3)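 Binding measured by isothermal titration calorimetry against the recombinant BMPR2 kinase domain. Thermodynamic binding parameters, including the dissociation constant, were derived from the titration data.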
In general terms: Isothermal titration calorimetry measures the heat released or taken up as one component is titrated into another.

For assay [9] the target is unchanged. Nature of the assay: Binding affinity to BMPR2 (unknown origin) assessed as change in entropy by ITC assay. In a few lines:
as §3

Each structure is given as a SMILES string.

Serine/threonine-protein kinase RIO2 (Homo sapiens), sequence (Q9BVS4 whole entry, looked up): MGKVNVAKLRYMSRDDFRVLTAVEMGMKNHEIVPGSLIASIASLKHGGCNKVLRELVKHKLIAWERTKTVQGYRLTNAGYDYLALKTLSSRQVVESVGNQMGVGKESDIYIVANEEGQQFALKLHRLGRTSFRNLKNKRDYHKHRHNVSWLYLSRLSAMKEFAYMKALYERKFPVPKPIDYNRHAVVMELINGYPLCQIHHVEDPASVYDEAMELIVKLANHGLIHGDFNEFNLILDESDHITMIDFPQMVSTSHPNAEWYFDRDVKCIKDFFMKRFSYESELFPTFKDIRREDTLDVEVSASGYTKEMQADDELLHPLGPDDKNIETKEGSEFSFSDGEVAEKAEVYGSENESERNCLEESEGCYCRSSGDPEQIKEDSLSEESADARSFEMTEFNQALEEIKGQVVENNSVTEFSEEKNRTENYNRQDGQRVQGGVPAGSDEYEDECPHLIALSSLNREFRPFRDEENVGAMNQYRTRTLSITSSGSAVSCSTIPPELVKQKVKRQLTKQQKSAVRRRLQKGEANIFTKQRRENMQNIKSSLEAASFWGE
Serine/threonine-protein kinase 24 (Homo sapiens), sequence (Q9Y6E0 whole entry, looked up): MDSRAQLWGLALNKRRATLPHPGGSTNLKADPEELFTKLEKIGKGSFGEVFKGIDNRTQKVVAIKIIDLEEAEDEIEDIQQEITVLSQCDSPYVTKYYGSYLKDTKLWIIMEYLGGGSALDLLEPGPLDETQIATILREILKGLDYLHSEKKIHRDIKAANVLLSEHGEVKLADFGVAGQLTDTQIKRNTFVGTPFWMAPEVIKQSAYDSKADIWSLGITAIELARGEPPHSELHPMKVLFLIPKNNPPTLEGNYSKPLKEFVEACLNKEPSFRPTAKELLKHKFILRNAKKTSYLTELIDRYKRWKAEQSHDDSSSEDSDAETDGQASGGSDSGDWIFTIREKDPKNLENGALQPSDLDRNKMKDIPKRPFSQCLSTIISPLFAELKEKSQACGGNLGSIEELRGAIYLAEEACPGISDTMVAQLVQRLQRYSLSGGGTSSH
Glycogen synthase kinase-3 beta, sequence (P49841 whole entry, the tested form may be a part): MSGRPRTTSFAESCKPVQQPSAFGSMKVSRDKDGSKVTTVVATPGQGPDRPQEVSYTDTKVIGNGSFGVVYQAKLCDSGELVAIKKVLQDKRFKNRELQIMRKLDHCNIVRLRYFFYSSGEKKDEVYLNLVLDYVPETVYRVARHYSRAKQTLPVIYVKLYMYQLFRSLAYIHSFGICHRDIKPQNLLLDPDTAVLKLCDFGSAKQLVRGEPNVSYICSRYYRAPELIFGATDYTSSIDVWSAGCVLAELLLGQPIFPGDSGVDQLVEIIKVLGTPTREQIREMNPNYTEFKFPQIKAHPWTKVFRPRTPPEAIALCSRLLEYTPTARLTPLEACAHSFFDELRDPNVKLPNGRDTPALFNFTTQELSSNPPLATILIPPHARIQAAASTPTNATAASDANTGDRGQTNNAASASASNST
Glycogen synthase kinase-3 alpha, sequence (P49840 whole entry, the tested form may be a part): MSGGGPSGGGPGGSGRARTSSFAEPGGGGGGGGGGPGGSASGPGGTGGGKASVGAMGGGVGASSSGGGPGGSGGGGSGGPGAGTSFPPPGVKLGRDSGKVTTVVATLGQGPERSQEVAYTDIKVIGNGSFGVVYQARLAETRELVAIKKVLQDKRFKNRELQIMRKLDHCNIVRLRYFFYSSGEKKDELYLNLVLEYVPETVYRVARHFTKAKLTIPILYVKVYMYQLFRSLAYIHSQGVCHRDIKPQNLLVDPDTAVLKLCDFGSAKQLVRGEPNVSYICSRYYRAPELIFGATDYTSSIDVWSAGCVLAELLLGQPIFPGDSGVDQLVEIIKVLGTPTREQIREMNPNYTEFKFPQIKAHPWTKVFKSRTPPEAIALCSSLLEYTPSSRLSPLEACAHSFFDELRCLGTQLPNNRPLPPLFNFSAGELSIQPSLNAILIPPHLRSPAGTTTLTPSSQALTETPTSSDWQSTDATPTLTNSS

One may read the inhibition as the drop in the measured response relative to a control, in per cent. The ΔTm is the shift of the melting midpoint relative to a reference. As usually defined, the IC50 is the concentration needed to halve the response being measured. For `O=C1NCCc2ccc(cc2)Nc2nccc(n2)Nc2cc1[nH]n2`, the figures for the inhibition in assay [1] and in assay [6] were 44% and 103%, respectively. For the same molecule, the ΔTm stood at 3.2 °C in assay [2] and 3.8 °C in assay [4]. Also, the half-inhibitory concentration (IC50) in assay [3] was 34 µM; in [7] it was 11 µM. Further, the Activity in [5] is 27%. Besides, in [8], the deltaH was -8.41 kcal/mol. In addition, the deltaS in [9] turned out to be 3.7 cal/mol.K.
